The text below walks through data of ChEMBL document CHEMBL2331226, “Antiproliferative and antiplasmodial dimeric phloroglucinols from Mallotus oppositifolius from the Madagascar Dry Forest (1)” (J Nat Prod, 2013).

One test deals with A2780. In words: Cytotoxicity against human A2780 cells. Type of test: functional, cell-based.
Test [1] concerns Plasmodium falciparum. In words: Antimalarial activity against chloroquine/mefloquine-resistant Plasmodium falciparum Dd2 intraerythrocytic stage after 72 hrs by SYBR green I dye based assay. In kind it is functional, organism-based. The conditions noted are these: for IC50: Plasmodium falciparum, Dd2, 72 h.
Test [2] deals with Plasmodium falciparum. In words: Cytocidal antimalarial activity against chloroquine/mefloquine-resistant Plasmodium falciparum Dd2 intraerythrocytic stage. Type of test: functional. The conditions noted are these: read-out: LD50 (the source's name). The method in brief: (§1)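 Killing of intraerythrocytic stages measured by a rapid cytocidal assay, per an earlier report. LD50 values are the mean of three replicate determinations ± S.E.M.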

Test [3] concerns Plasmodium falciparum. In words: Cytocidal antimalarial activity against drug-sensitive Plasmodium falciparum HB3 intraerythrocytic stage. Type of test: functional. The conditions noted are these: read-out: LD50 (the source's name). The method in brief: as §1
In test [4] the test system is Plasmodium falciparum. In words: Antimalarial activity against chloroquine-sensitive Plasmodium falciparum NF54 early gametocyte stage assessed as reduction in occurrence of asexual intraerythrocytic stages after 13 days at 0.76 uM by microscopy. In kind it is functional, organism-based. The method in brief:
(§2)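 NF54 cultures at 0.75% parasitemia and 1% hematocrit were grown 13 days with or without drug in 24-well plates, humidified, at 37 °C under low oxygen. Plain or drug-supplemented medium was replaced on days 4, 6, 8 and 9-12. On day 13, asexual and sexual parasitaemia were counted on Giemsa-stained smears. Controls were untreated and 0.5% DMSO vehicle. Two independent experiments.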

The test system of test [5] is Plasmodium falciparum. In words: Antimalarial activity against chloroquine-sensitive Plasmodium falciparum NF54 early gametocyte stage assessed as reduction in occurrence of gametocyte stages after 13 days at 0.76 uM by microscopy. In kind it is functional. Also noted: scale not given: the % may be the effect or the level left. The method in brief:
as §2

In test [6] the test system is Plasmodium falciparum. In words: Gametocytocidal antimalarial activity against chloroquine-sensitive Plasmodium falciparum NF54 late gametocyte stage after 72 hrs by alamar blue assay. In kind it is functional, organism-based. The conditions noted are these: NF54, 72 h. The method in brief: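 Stage V gametocytes came from NF54 cultures kept at 37 °C in 5% O2, 5% CO2 and […]. Asexual stages were cleared with 5% sorbitol for four days from day 9, and gametocytes were purified on day 13 over NycoPrep 1.077. 30,000–50,000 gametocytes per well were incubated with drug for 72 h in low O2. AlamarBlue was then added for 24 h (ex 540/em 585 nm). IC50 from dose-response fit; two independent determinations in duplicate, ± S.E.M.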

In test [7] the test system is Plasmodium falciparum. In words: Antimalarial activity against chloroquine-sensitive Plasmodium falciparum NF54 asexual stage after 72 hrs by alamar blue assay. Type of test: functional, organism-based. The conditions noted are these: NF54, 72 h. (Resazurin is reduced to fluorescent resorufin, in cell work by metabolically active cells.)
Test [8] relates to Plasmodium falciparum. In words: Antimalarial activity against chloroquine-sensitive Plasmodium falciparum NF54 early gametocyte stage assessed as reduction in occurrence of asexual intraerythrocytic stages after 13 days at 0.14 uM by microscopy. Type of test: functional, organism-based. A digest of the protocol:
as §2

Test [9] deals with Plasmodium falciparum. In words: Antimalarial activity against chloroquine-sensitive Plasmodium falciparum NF54 early gametocyte stage assessed as reduction in occurrence of gametocyte stages after 13 days at 0.14 uM by microscopy. In kind it is functional, organism-based. The method in brief: as §2

Active and inactive are the calls of the source. The calls are words filed in the database; no cut-off is given here.

Broadly, the IC50 is the concentration that inhibits the measured activity by half. Regarding `COc1c(C)c(O)c(C(C)=O)c(O)c1Cc1c(O)c(C(C)=O)c(O)c(CC=C(C)C)c1OC` [MALLOTOJAPONIN B], the IC50 in the test on A2780 was 1100 nM; with Plasmodium falciparum [1], 750 nM. For the same compound, the IC100 with Plasmodium falciparum [1] came to 44 µM. In addition, the LC50 with Plasmodium falciparum [2] came to 6.7 µM; with Plasmodium falciparum [3], 14.6 µM. Moreover, the outcome in the test with Plasmodium falciparum [4] was Active. Moreover, in the test on Plasmodium falciparum [5], the Activity is reported as 80%.
`COc1c(CC=C(C)C)c(O)c(C(C)=O)c(O)c1Cc1c(O)c(C(C)=O)c(O)c(CC=C(C)C)c1OC` [MALLOTOJAPONIN C]: the half-inhibitory concentration (IC50) was 1300 nM in the test with A2780, 140 nM in the test with Plasmodium falciparum [1], 3600 nM in the test with Plasmodium falciparum [6] and 70 nM in the test with Plasmodium falciparum [7]. The compound further came in with an IC100 in the test on Plasmodium falciparum [1] of 39 µM. For the same compound, the LC50 is 0.8 µM in the test with Plasmodium falciparum [2] and 0.81 µM with Plasmodium falciparum [3]. Also, the result with Plasmodium falciparum [8] and in the test with Plasmodium falciparum [9] was Active.
For the compound `C[C@H]1[C@H](OC(=O)CCC(=O)O)O[C@@H]2O[C@@]3(C)CC[C@H]4[C@H](C)CC[C@@H]1[C@@]24OO3` [ARTESUNATE], in the test with Plasmodium falciparum [6], the half-maximal inhibitory concentration (IC50) worked out at 2300 nM.
